Measurements published in ChEMBL document CHEMBL3259696, “Berberine and its metabolites: relationship between physicochemical properties and plasma levels after administration to human subjects” (J Nat Prod, 2014).
Active and inactive are the calls of the source. The calls are words filed in the database; no cut-off is given here.

Columns and labels:
[1] = 1-Octanol-water partition coefficient, log P of the compound at pH 8.6 after 1 week by HPLC-ESIMS/MS analysis; assay type: physicochemical
In short: (§1)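 Shake-flask partition: analytes started at 0.1 mM in 0.1 M Na phosphate buffer (pH range 4.5 to 9). Buffer solution mixed 1:1 with buffer-presaturated 1-octanol and equilibrated 1 week under continuous stirring at 25 °C. After centrifugation the phases were separated, and the aqueous phase was diluted in mobile phase and quantified by HPLC-ESIMS/MS. LogD calculated from the aqueous-phase concentration.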

[2] = 1-Octanol-water partition coefficient, log P of the compound at pH 7 after 1 week by HPLC-ESIMS/MS analysis; assay type: physicochemical; in short: as §1
[3] = 1-Octanol-water partition coefficient, log P of the compound at pH 6 after 1 week by HPLC-ESIMS/MS analysis; assay type: physicochemical; in short: as §1
[4] = 1-Octanol-water partition coefficient, log P of the compound at pH 4.5 after 1 week by HPLC-ESIMS/MS analysis; assay type: physicochemical; in short: as §1
[5] = 1-Octanol-water distribution coefficient, log D of the compound at pH 8.6 after 1 week by HPLC-ESIMS/MS analysis; assay type: physicochemical; in short: as §1
[6] = 1-Octanol-water distribution coefficient, log D of the compound at pH 7 after 1 week by HPLC-ESIMS/MS analysis; assay type: physicochemical; in short: as §1
[7] = 1-Octanol-water distribution coefficient, log D of the compound at pH 6 after 1 week by HPLC-ESIMS/MS analysis; assay type: physicochemical; in short: as §1
[8] = 1-Octanol-water distribution coefficient, log D of the compound at pH 4.5 after 1 week by HPLC-ESIMS/MS analysis; assay type: physicochemical; in short: as §1
[9] = Solubility of the compound in sodium phosphate buffer at pH 8.6 at 25 degC after 1 week by HPLC-ESIMS/MS analysis; assay type: physicochemical
In short: (§2)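 Solubility samples in sodium phosphate buffer at each pH were stirred continuously for 1 week at 25 °C. Solutions were passed through 0.45 μm regenerated-cellulose filters, diluted in mobile phase and quantified by HPLC-ESIMS/MS.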

[10] = Solubility of the compound in sodium phosphate buffer at pH 7 at 25 degC after 1 week by HPLC-ESIMS/MS analysis; assay type: physicochemical; in short: as §2
[11] = Solubility of the compound in sodium phosphate buffer at pH 6 at 25 degC after 1 week by HPLC-ESIMS/MS analysis; assay type: physicochemical; in short: as §2
[12] = Solubility of the compound in sodium phosphate buffer at pH 4.5 at 25 degC after 1 week by HPLC-ESIMS/MS analysis; assay type: physicochemical; in short: as §2
[13] = molecular target: Albumin (Bos taurus, UniProt P02769); assay: Binding affinity to bovine serum albumin by fluorescence quenching assay; assay type: ADME; conditions: cattle, isolated protein
In short: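 BSA at 1.0 × 10−5 mol L−1 in Tris-HCl buffer (0.05 M Tris, 0.15 M NaCl, pH 7.4), titrated with quencher from 0 to 2.4 × 10−5 mol L−1 in 0.2 × 10−5 steps at room temperature. Tryptophan emission recorded at 300–500 nm (excitation 295 nm; maximum at 340 nm). Binding constant KB obtained from a modified Stern–Volmer plot, assuming static quenching.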

[14] = Dissociation constant, pKa of the compound; assay type: physicochemical
In short: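 pKa values predicted in silico for the ionizable groups of the parent and its metabolites, then compared with experimentally obtained values from earlier reports.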

[15] = Cmax in human plasma at 500 mg, po by HPLC-ESIMS/MS analysis; assay type: ADME, organism-based; set-up: dose 500 mg, route oral
[16] = Tmax in human at 500 mg, po by HPLC-ESIMS/MS analysis; assay type: ADME, organism-based; conditions: in vivo
[17] = test system: Plasma; assay: Cmax in human plasma assessed as demethyleneberberin at 500 mg, po by HPLC-ESIMS/MS analysis; assay type: ADME, organism-based; set-up: dose 500 mg, route oral; conditions: in vivo
[18] = test system: Plasma; assay: Cmax in human plasma assessed as jatrorrhizine at 500 mg, po by HPLC-ESIMS/MS analysis; assay type: ADME, organism-based; set-up: dose 500 mg, route oral; conditions: in vivo
[19] = test system: Homo sapiens; assay: Tmax in human assessed as demethyleneberberin at 500 mg, po by HPLC-ESIMS/MS analysis; assay type: ADME, organism-based; conditions: in vivo
[20] = test system: Homo sapiens; assay: Tmax in human assessed as jatrorrhizine at 500 mg, po by HPLC-ESIMS/MS analysis; assay type: ADME, organism-based; conditions: in vivo
[21] = test system: Plasma; assay: Cmax in human plasma assessed as berberrubine at 500 mg, po after 4 hrs by HPLC-ESIMS/MS analysis; assay type: ADME, organism-based; set-up: dose 500 mg, route oral; conditions: in vivo
[22] = test system: Plasma; assay: Plasma concentration in human assessed as berberrubine at 500 mg, po after 24 hrs by HPLC-ESIMS/MS analysis; assay type: ADME, organism-based; conditions: in vivo
[23] = Cmax at steady state in hypercholesterolemic patient at 15 mg/kg administered for 3 months by HPLC-ESIMS/MS analysis; assay type: ADME, organism-based; set-up: dose 15 mg/kg; conditions: human, in vivo
[24] = test system: Homo sapiens; assay: Cmax at steady state in hypercholesterolemic patient assessed as berberrubine at 15 mg/kg/day administered for 3 months by HPLC-ESIMS/MS analysis; assay type: ADME, organism-based; set-up: dose 15 mg/kg/day; conditions: in vivo
[25] = test system: Homo sapiens; assay: Cmax at steady state in hypercholesterolemic patient assessed as demethyleneberberin at 15 mg/kg/day administered for 3 months by HPLC-ESIMS/MS analysis; assay type: ADME, organism-based; set-up: dose 15 mg/kg/day; conditions: in vivo
[26] = test system: Homo sapiens; assay: Cmax at steady state in hypercholesterolemic patient assessed as jatrorrhizine at 15 mg/kg/day administered for 3 months by HPLC-ESIMS/MS analysis; assay type: ADME, organism-based; set-up: dose 15 mg/kg/day; conditions: in vivo
[27] = test system: Homo sapiens; assay: Hypolipidemic activity in hypercholesterolemic patient assessed as reduction of total cholesterol level at 15 mg/kg/day administered for 3 months measured every month during compound treatment; assay type: functional, organism-based
[28] = test system: Homo sapiens; assay: Hypolipidemic activity in hypercholesterolemic patient assessed as reduction of LDL cholesterol level at 15 mg/kg/day administered for 3 months measured every month during compound treatment; assay type: functional, organism-based
[29] = test system: Homo sapiens; assay: Effect on total triglyceride level in hypercholesterolemic patient at 15 mg/kg/day administered for 3 months measured every month during compound treatment; assay type: functional, organism-based
[30] = test system: Homo sapiens; assay: Effect on HDL cholesterol level in hypercholesterolemic patient at 15 mg/kg/day administered for 3 months measured every month during compound treatment; assay type: functional, organism-based
[31] = Dissociation constant, acidic pKa of the compound; assay type: physicochemical
[32] = Dissociation constant, basic pKa of the compound; assay type: physicochemical

Chain of Albumin (P02769 whole entry): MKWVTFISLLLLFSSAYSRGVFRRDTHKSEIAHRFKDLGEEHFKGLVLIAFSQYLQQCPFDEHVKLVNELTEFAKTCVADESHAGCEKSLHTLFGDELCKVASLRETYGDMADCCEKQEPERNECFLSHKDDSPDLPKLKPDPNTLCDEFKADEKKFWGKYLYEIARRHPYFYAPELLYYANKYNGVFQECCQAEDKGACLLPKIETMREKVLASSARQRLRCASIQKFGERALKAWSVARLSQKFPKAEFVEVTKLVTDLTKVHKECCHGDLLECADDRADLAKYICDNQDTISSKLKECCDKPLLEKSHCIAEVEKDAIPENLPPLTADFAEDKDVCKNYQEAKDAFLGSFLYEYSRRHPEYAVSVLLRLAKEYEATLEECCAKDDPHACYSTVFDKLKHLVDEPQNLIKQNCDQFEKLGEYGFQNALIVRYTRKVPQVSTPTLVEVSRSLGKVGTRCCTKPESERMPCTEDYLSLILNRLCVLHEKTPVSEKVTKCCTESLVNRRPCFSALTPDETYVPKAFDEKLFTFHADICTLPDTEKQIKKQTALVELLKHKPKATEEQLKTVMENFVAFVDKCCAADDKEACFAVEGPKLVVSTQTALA

logD at 168 h [1] | logD at 168 h [2] | logD at 168 h [3] | logD at 168 h [4] | logD at 168 h [5] | logD at 168 h [6] | logD at 168 h [7] | logD at 168 h [8] | solubility at 168 h [9] [mM] | solubility at 168 h [10] [mM] | solubility at 168 h [11] [mM] | solubility at 168 h [12] [mM] | Kb [13] [×10³ L/mol] | pKa [14] | Structure (SMILES) | other results
-0.5 | -1.1 | -1.1 | -1.1 | -0.3 | -1.1 | -1.1 | -1.1 | 6.5 | 3.7 | 0.2 | 0.2 | 1.98 | 9.4 | COc1ccc2cc3[n+](cc2c1OC)CCc1cc(O)c(O)cc1-3.[Cl-] | 
-1.2 | -1.2 | -1.2 | -1.2 | -1.2 | -1.2 | -1.2 | -1.2 | 9.6 | 9 | 7.6 | 8.2 | 3.37 |  | COc1ccc2cc3[n+](cc2c1OC)CCc1cc2c(cc1-3)OCO2.[Cl-] [BERBERINE CHLORIDE] | Cmax [15]: 0.07 nM; Tmax [16]: 1 h; Cmax [17]: 0.14 nM; Cmax [18]: 0.13 nM; Tmax [19]: 1 h; Tmax [20]: 2 h; Cmax [21]: 1.4 nM; concentration [22]: 0.15 nM; Cmax at 3 months [23]: 4 nM; Cmax [24]: 6.7 nM; Cmax [25]: 1.7 nM; Cmax [26]: 5.6 nM; Activity [27]: Active; Activity [28]: Active; Activity [29]: inactive; Activity [30]: inactive; pKa [31]: 2.47; pKa [32]: 15.7
1.6 | 1.1 | 0.9 | -0.02 | 4.6 | 2.5 | 1.4 | 0.01 | 0.5 | 1 | 2 | 4.2 | 1.51 | 5 | COc1ccc2cc3[n+](cc2c1O)CCc1cc2c(cc1-3)OCO2.[Cl-] [BERBERRUBINE CHLORIDE] | 

More lines, now with the values behind:

Structure (SMILES) | logD at 168 h [1] | logD at 168 h [2] | logD at 168 h [3] | logD at 168 h [4] | logD at 168 h [5] | logD at 168 h [6] | logD at 168 h [7] | logD at 168 h [8] | solubility at 168 h [9] [mM] | solubility at 168 h [10] [mM] | solubility at 168 h [11] [mM] | solubility at 168 h [12] [mM] | Kb [13] [×10³ L/mol] | pKa [14] | other results
COc1ccc2cc3n(cc-2c1=O)CCc1cc2c(cc1-3)OCO2 | 1.6 | 1.5 | 1.3 | 0.6 | 4.6 | 2.9 | 1.8 | 0.7 |  |  |  |  |  |  | 
COc1cc2c(cc1O)CC[n+]1cc3c(OC)c(OC)ccc3cc1-2.[Cl-] [JATRORRHIZINE CHLORIDE] | 0.1 | -1.2 | -1.5 | -1.5 | 0.6 | -1.2 | -1.5 | -1.5 | 12.2 | 12.4 | 1.3 | 1.5 | 1.73 | 9.6 | 
